According to ChEMBL document CHEMBL4665798, “Novel Human Urate Transporter 1 Inhibitors as Hypouricemic Drug Candidates with Favorable Druggability” (J Med Chem, 2020):

What follows are compounds tested on Mus musculus (assay: Hypouricemic activity in Kunming mouse model of xanthine/potassium oxonate-induced acute hyperuricemia assessed as decrease in serum uric acid level at 2 mg/kg administered 3 hrs prior to xanthine/potassium oxonate and measured after 6 hrs relative to control). Conditions: time 9 hrs.
Type: functional
Design: scale not given: the % may be the effect or the level left
Outline: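 Male Kunming mice, hyperuricemia induced by intragastric xanthine plus subcutaneous potassium oxonate (0.2 mL each). […] Groups: normal vehicle, untreated model, active control, test. Serum uric acid measured. Decrease ratio = (model SUA − compound SUA)/(model SUA − vehicle SUA).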
`O=C(O)CCCSc1nc2cccnc2n1-c1ccc(C2CC2)c2ccccc12` was tested, and the Activity was 1.07%. In the case of `Cc1cc(C)c(-n2c(SC(C)(C)C(=O)O)nc3cccnc32)c(C)c1`, the Activity is reported as -4.96%. Work on `CC(Sc1nc2cnccc2n1-c1ccc(C#N)c2ccccc12)C(=O)O` (stereo not drawn) yielded an Activity of 27.84%. Work on `CCOC(=O)C1(Sc2nc3cnccc3n2-c2ccc(C#N)c3ccccc23)CCC1` yielded an Activity of 14.44%. In the case of `CCOC(=O)CSc1nc2ncccc2n1-c1ccc(C2CC2)c2ccccc12`, the Activity is reported as 33.56%. Work on `COC(=O)CCCSc1nc2cnccc2n1-c1ccc(C#N)c2ccccc12` yielded an Activity of 8.96%. For `CCOC(=O)C(C)Sc1nc2cnccc2n1-c1ccc(C2CC2)c2ccccc12` (stereo not drawn), the Activity was 49.46%. Compound `CCOC(=O)C(C)Sc1nc2cccnc2n1-c1c(C)cc(C)cc1C` (stereo not drawn) has an Activity of 22.34%. `CS(=O)(=O)NC(=O)CSc1nnc(Br)n1-c1ccc(C2CC2)c2ccccc12` was tested, and the Activity was 81.53%. `CCOC(=O)C1(Sc2nc3ncccc3n2-c2ccc(C3CC3)c3ccccc23)CCC1` showed an Activity of 47.9%. `O=C(CSc1nnc(Br)n1-c1ccc(C2CC2)c2ccccc12)NS(=O)(=O)c1ccc(F)cc1` gave an Activity of 75.17%. Work on `Cc1cc(C)c(-n2c(SC(C)C(=O)O)nc3cccnc32)c(C)c1` (stereo not drawn) yielded an Activity of 37.04%. In the case of `CCOC(=O)C(C)(C)Sc1nc2cccnc2n1-c1c(C)cc(C)cc1C`, the Activity is reported as 41.56%. In the case of `CCOC(=O)CSc1nc2cccnc2n1-c1cccc2ccccc12`, the Activity is reported as 4.03%. `N#Cc1ccc(-n2c(SCCCC(=O)O)nc3ncccc32)c2ccccc12` gave an Activity of 20.3%. In the case of `CCOC(=O)CCCSc1nc2cnccc2n1-c1ccc(C2CC2)c2ccccc12`, the Activity is reported as 47.37%. With `O=C(O)CSc1nc2cccnc2n1-c1cccc2ccccc12` the Activity was 2.25%. In the case of `CCOC(=O)C1(Sc2nc3ncccc3n2-c2ccc(C#N)c3ccccc23)CCC1`, the Activity is reported as 34.56%. `Cc1cc(C)c(-n2c(SCC(=O)O)nc3cccnc32)c(C)c1` showed an Activity of 18.26%. Compound `O=C(CSc1nnc(Br)n1-c1ccc(C2CC2)c2ccccc12)NS(=O)(=O)c1cccs1` has an Activity of 63.94%. `CCOC(=O)CCCSc1nc2cccnc2n1-c1cccc2ccccc12` was tested, and the Activity was 37.38%. Work on `CCOC(=O)C(C)(C)Sc1nc2cnccc2n1-c1ccc(C2CC2)c2ccccc12` yielded an Activity of 68.65%. With `CCOC(=O)C(C)(C)Sc1nc2cccnc2n1-c1ccc(C2CC2)c2ccccc12` the Activity was 2.61%. For `Cc1cc(C)c(-n2c(SCCCC(=O)O)nc3cccnc32)c(C)c1`, the Activity was 13.05%. In the case of `CC(Sc1nc2cccnc2n1-c1cccc2ccccc12)C(=O)O` (stereo not drawn), the Activity is reported as -1.78%. In the case of `CCOC(=O)CCCSc1nc2ncccc2n1-c1ccc(C2CC2)c2ccccc12`, the Activity is reported as 33.6%. In the case of `N#Cc1ccc(-n2c(SCCCC(=O)O)nc3cnccc32)c2ccccc12`, the Activity is reported as 11.19%. With `COC(=O)CCSc1nc2cnccc2n1-c1ccc(C#N)c2ccccc12` the Activity was 11.47%. `COC(=O)C(C)(C)Sc1nc2cnccc2n1-c1ccc(C#N)c2ccccc12` was tested, and the Activity was 9.09%. Work on `CCOC(=O)CSc1nc2cnccc2n1-c1ccc(C2CC2)c2ccccc12` yielded an Activity of 40.79%. Compound `CCOC(=O)CSc1nc2cccnc2n1-c1c(C)cc(C)cc1C` has an Activity of -2.2%. Compound `CC(C)(Sc1nc2cnccc2n1-c1ccc(C2CC2)c2ccccc12)C(=O)O` has an Activity of 37.89%. `CCOC(=O)CSc1nc2cccnc2n1-c1ccc(C2CC2)c2ccccc12` gave an Activity of 41.96%. Compound `CCOC(=O)C(C)(C)Sc1nc2ncccc2n1-c1ccc(C#N)c2ccccc12` has an Activity of 12.71%. In the case of `O=C(O)CSc1nc2cccnc2n1-c1ccc(C2CC2)c2ccccc12`, the Activity is reported as 43.69%. Compound `CC(C)(Sc1nc2cccnc2n1-c1cccc2ccccc12)C(=O)O` has an Activity of 0.32%. In the case of `CC(C)(Sc1nc2cnccc2n1-c1ccc(C#N)c2ccccc12)C(=O)O`, the Activity is reported as 15.24%. For `CCOC(=O)C(C)Sc1nc2cccnc2n1-c1cccc2ccccc12` (stereo not drawn), the Activity was -1.84%. `COC(=O)C(C)Sc1nc2cnccc2n1-c1ccc(C#N)c2ccccc12` (stereo not drawn) was tested, and the Activity was 17.9%. In the case of `CCOC(=O)C(C)Sc1nc2ncccc2n1-c1ccc(C2CC2)c2ccccc12` (stereo not drawn), the Activity is reported as 35.37%. `CCOC(=O)C(C)(C)Sc1nc2cccnc2n1-c1cccc2ccccc12` gave an Activity of 8.54%. For `CC(C)(Sc1nc2ncccc2n1-c1ccc(C2CC2)c2ccccc12)C(=O)O`, the Activity was 11.47%. `CC(C)(Sc1nc2ncccc2n1-c1ccc(C#N)c2ccccc12)C(=O)O` gave an Activity of 3.67%. `O=C(O)CSc1nc2cnccc2n1-c1ccc(C2CC2)c2ccccc12` gave an Activity of 42.17%. `COC(=O)CCSc1nc2ncccc2n1-c1ccc(C#N)c2ccccc12` gave an Activity of 5.12%. In the case of `CCOC(=O)C(C)Sc1nc2cccnc2n1-c1ccc(C2CC2)c2ccccc12` (stereo not drawn), the Activity is reported as 40.34%. `N#Cc1ccc(-n2c(SCC(=O)O)nc3ncccc32)c2ccccc12` gave an Activity of 51.91%. `O=C(O)CCCSc1nc2ncccc2n1-c1ccc(C2CC2)c2ccccc12` was tested, and the Activity was 35.39%. With `CCOC(=O)CCCSc1nc2cccnc2n1-c1ccc(C2CC2)c2ccccc12` the Activity was 23.73%. In the case of `N#Cc1ccc(-n2c(SCC(=O)O)nc3cnccc32)c2ccccc12`, the Activity is reported as 59.22%. For `O=C(CSc1nnc(Br)n1-c1ccc(C2CC2)c2ccccc12)NS(=O)(=O)c1ccc(Cl)s1`, the Activity was 53.44%. For `N#Cc1ccc(-n2c(SC3(C(=O)O)CCC3)nc3ncccc32)c2ccccc12`, the Activity was 60.74%. In the case of `O=C(O)CCCSc1nc2cnccc2n1-c1ccc(C2CC2)c2ccccc12`, the Activity is reported as 56.26%. For `CCS(=O)(=O)NC(=O)CSc1nnc(Br)n1-c1ccc(C2CC2)c2ccccc12`, the Activity was 11.04%. `O=C(CSc1nnc(Br)n1-c1ccc(C2CC2)c2ccccc12)NS(=O)(=O)c1ccc(Cl)cc1` gave an Activity of 76.46%. For `CCOC(=O)CCCSc1nc2cccnc2n1-c1c(C)cc(C)cc1C`, the Activity was 11.19%. `N#Cc1ccc(-n2c(SCCC(=O)O)nc3ncccc32)c2ccccc12` showed an Activity of 71.62%. In the case of `O=C(O)CSc1nc2ncccc2n1-c1ccc(C2CC2)c2ccccc12`, the Activity is reported as 34.5%. `O=C(O)CCCSc1nc2cccnc2n1-c1cccc2ccccc12` gave an Activity of 1.4%. With `COC(=O)CSc1nc2ncccc2n1-c1ccc(C#N)c2ccccc12` the Activity was 9.51%. `O=C(O)C1(Sc2nc3cnccc3n2-c2ccc(C3CC3)c3ccccc23)CCC1` gave an Activity of 72.99%. `CCCS(=O)(=O)NC(=O)CSc1nnc(Br)n1-c1ccc(C2CC2)c2ccccc12` gave an Activity of 24.06%. `CCOC(=O)C1(Sc2nc3cnccc3n2-c2ccc(C3CC3)c3ccccc23)CCC1` gave an Activity of 41.35%. `CCOC(=O)C(C)(C)Sc1nc2ncccc2n1-c1ccc(C2CC2)c2ccccc12` gave an Activity of 45.58%. For `COC(=O)CCCSc1nc2ncccc2n1-c1ccc(C#N)c2ccccc12`, the Activity was 7.17%. For `CC(C)(Sc1nc2cccnc2n1-c1ccc(C2CC2)c2ccccc12)C(=O)O`, the Activity was -0.83%. For `N#Cc1ccc(-n2c(SC3(C(=O)O)CCC3)nc3cnccc32)c2ccccc12`, the Activity was 27.36%. Compound `Cc1ccc(S(=O)(=O)NC(=O)CSc2nnc(Br)n2-c2ccc(C3CC3)c3ccccc23)cc1` has an Activity of 79.41%. `O=C(CSc1nnc(Br)n1-c1ccc(C2CC2)c2ccccc12)NS(=O)(=O)c1ccccc1` showed an Activity of 64.65%. Compound `COC(=O)C(C)Sc1nc2ncccc2n1-c1ccc(C#N)c2ccccc12` (stereo not drawn) has an Activity of 13%. `N#Cc1ccc(-n2c(SCCC(=O)O)nc3cnccc32)c2ccccc12` was tested, and the Activity was 51.13%. Compound `O=C(CSc1nnc(Br)n1-c1ccc(C2CC2)c2ccccc12)NS(=O)(=O)c1ccc([N+](=O)[O-])cc1` has an Activity of 66.71%. `COC(=O)CSc1nc2cnccc2n1-c1ccc(C#N)c2ccccc12` was tested, and the Activity was 14.54%.
